Experimental data from ChEMBL document CHEMBL1145026, “Synthesis and antibacterial activity of 6-O-arylbutynyl ketolides with improved activity against some key erythromycin-resistant pathogens” (2003).
≈ marks a conversion by molar mass, not a printed value.

Legend:
Assay type in all cases: functional
Haemophilus influenzae = experiment: In Vitro antibacterial activity against H. flu DILL (Amp-R strain)
Outline: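 MIC by agar dilution following NCCLS recommendations. Test organism is H. influenzae DILL, an ampicillin-resistant strain carrying a β-lactamase-positive determinant.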

Staphylococcus aureus [1] = experiment: In Vitro antibacterial activity against Staphylococcus aureus 1775 (ermA-c strain)
Outline: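 Methicillin-resistant (MRSA) strain. Minimum inhibitory concentration read by agar dilution, following NCCLS recommendations.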

Staphylococcus aureus [2] = experiment: In Vitro antibacterial activity against Staphylococcus aureus A5177 (ermA-i strain)
Outline: (§1)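 MIC by agar dilution following NCCLS recommendations, against S. aureus.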

Staphylococcus aureus [3] = experiment: In Vitro antibacterial activity against Staphylococcus aureus ATCC 6538P (Ery-S […] strain); outline: as §1
Streptococcus pyogenes [4] = experiment: In Vitro antibacterial ativity against Streptococcus pyogenes 930 (ermB strain)
Outline: (§2)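 Strains with MLSB resistance encoded by ermB. MICs obtained by agar dilution as recommended by NCCLS.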

Streptococcus pneumoniae [5] = experiment: In Vitro antibacterial activity against Streptococcus pneumoniae ATCC 6303 (Ery-S strain)
Outline: (§3)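 Agar dilution method per NCCLS recommendations, with activity reported as minimum inhibitory concentration.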

Streptococcus pyogenes [6] = experiment: In Vitro antibacterial ativity against Streptococcus pyogenes EES61 (Ery-S strain); outline: as §3
Streptococcus pneumoniae [7] = experiment: In Vitro antibacterial activity against Streptococcus pneumoniae 5649 (mefE strain)
Outline: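 Efflux-resistant strain carrying mefE. MIC determined by the agar dilution method recommended by NCCLS.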

Streptococcus pneumoniae [8] = experiment: In Vitro antibacterial activity against Streptococcus pneumoniae 5979 (ermB strain); outline: as §2
Streptococcus pyogenes [9] = experiment: In Vitro antibacterial ativity against Streptococcus pyogenes PIU2548 (mefA strain)
Outline: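 Tested on a mefA-encoded efflux-resistant strain. The endpoint is the MIC by NCCLS-recommended agar dilution.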

| Compound | MIC (Haemophilus influenzae) [µg/mL] | MIC (Staphylococcus aureus [1]) [µg/mL] | MIC (Staphylococcus aureus [2]) [µg/mL] | MIC (Staphylococcus aureus [3]) [µg/mL] | MIC (Streptococcus pyogenes [4]) [µg/mL] | MIC (Streptococcus pneumoniae [5]) [µg/mL] | MIC (Streptococcus pyogenes [6]) [µg/mL] | MIC (Streptococcus pneumoniae [7]) [µg/mL] | MIC (Streptococcus pneumoniae [8]) [µg/mL] | MIC (Streptococcus pyogenes [9]) [µg/mL] |
| --- | --- | --- | --- | --- | --- | --- | --- | --- | --- | --- |
| CC[C@H]1OC(=O)[C@H](C)C(=O)[C@H](C)[C@@H](O[C@@H]2O[C@H](C)C[C@H](N(C)C)[C@H]2O)[C@](C)(OC)C[C@@H](C)C(=O)[C@H](C)[C@H]2N(CCCCn3cnc(-c4cccnc4)c3)C(=O)O[C@]12C [TELITHROMYCIN] | 2 (≈ 2.46 µM) | > 100 | 0.1 (≈ 0.123 µM) | 0.1 (≈ 0.123 µM) | 8 (≈ 9.85 µM) | 0.004 (≈ 0.00493 µM) | 0.004 (≈ 0.00493 µM) | 0.5 (≈ 0.616 µM) | 8 (≈ 9.85 µM) | 2 (≈ 2.46 µM) |
| CC[C@H]1OC(=O)[C@H](C)C(=O)[C@H](C)[C@@H](O[C@@H]2O[C@H](C)C[C@H](N(C)C)[C@H]2O)[C@@](C)(OCC#CCc2ccc(-c3csnn3)cc2)C[C@@H](C)C(=O)[C@H](C)[C@H]2NC(=O)O[C@@]21C | 2 (≈ 2.47 µM) | > 100 | 0.1 (≈ 0.123 µM) | 0.05 (≈ 0.0617 µM) | 4 (≈ 4.93 µM) | < 0.004 | 0.03 (≈ 0.037 µM) | 0.25 (≈ 0.308 µM) | 8 (≈ 9.86 µM) | 0.125 (≈ 0.154 µM) |
| CC[C@H]1OC(=O)[C@H](C)C(=O)[C@H](C)[C@@H](O[C@@H]2O[C@H](C)C[C@H](N(C)C)[C@H]2O)[C@@](C)(OCC#CCc2ccccc2)C[C@@H](C)C(=O)[C@H](C)[C@H]2NC(=O)O[C@@]21C | 2 (≈ 2.75 µM) | > 100 | 0.2 (≈ 0.275 µM) | 0.2 (≈ 0.275 µM) | 128 (≈ 176 µM) | 0.03 (≈ 0.0413 µM) | 0.06 (≈ 0.0825 µM) | 0.25 (≈ 0.344 µM) | 16 (≈ 22 µM) | 0.25 (≈ 0.344 µM) |
| CC[C@H]1OC(=O)[C@H](C)[C@@H](O[C@H]2C[C@@](C)(OC)[C@@H](O)[C@H](C)O2)[C@H](C)[C@@H](O[C@@H]2O[C@H](C)C[C@H](N(C)C)[C@H]2O)[C@](C)(O)C[C@@H](C)C(=O)[C@H](C)[C@@H](O)[C@]1(C)O [ERYTHROMYCIN] | 4 (≈ 5.45 µM) | > 128 | > 128 | 0.5 (≈ 0.681 µM) | > 128 | 0.015 (≈ 0.0204 µM) | 0.015 (≈ 0.0204 µM) | 4 (≈ 5.45 µM) | > 128 | 8 (≈ 10.9 µM) |
| CC[C@H]1OC(=O)[C@@](C)(F)C(=O)[C@H](C)[C@@H](O[C@@H]2O[C@H](C)C[C@H](N(C)C)[C@H]2O)[C@@](C)(OCC#CCc2ccc(-c3csnn3)cc2)C[C@@H](C)C(=O)[C@H](C)[C@H]2NC(=O)O[C@@]21C | 4 (≈ 4.83 µM) | > 100 | 0.05 (≈ 0.0603 µM) | 0.05 (≈ 0.0603 µM) | 4 (≈ 4.83 µM) | 0.015 (≈ 0.0181 µM) | 0.03 (≈ 0.0362 µM) | 0.5 (≈ 0.603 µM) | 4 (≈ 4.83 µM) | 0.25 (≈ 0.302 µM) |
| CC[C@H]1OC(=O)[C@H](C)C(=O)[C@H](C)[C@@H](O[C@@H]2O[C@H](C)C[C@H](N(C)C)[C@H]2O)[C@@](C)(OCC#CCc2ccc(-c3cccnc3)cc2)C[C@@H](C)C(=O)[C@H](C)[C@H]2NC(=O)O[C@@]21C | 4 (≈ 4.98 µM) | > 100 | 0.02 (≈ 0.0249 µM) | 0.02 (≈ 0.0249 µM) | 8 (≈ 9.95 µM) | < 0.004 | < 0.004 | 0.125 (≈ 0.155 µM) | 0.125 (≈ 0.155 µM) | 0.125 (≈ 0.155 µM) |
| CC[C@H]1OC(=O)[C@H](C)C(=O)[C@H](C)[C@@H](O[C@@H]2O[C@H](C)C[C@H](N(C)C)[C@H]2O)[C@@](C)(OCC#CCc2ccc(-c3cnccn3)cc2)C[C@@H](C)C(=O)[C@H](C)[C@H]2NC(=O)O[C@@]21C | 4 (≈ 4.97 µM) | > 100 | 0.02 (≈ 0.0248 µM) | 0.02 (≈ 0.0248 µM) | 4 (≈ 4.97 µM) | < 0.004 | < 0.004 |  | 0.03 (≈ 0.0373 µM) | 0.015 (≈ 0.0186 µM) |
| CC[C@H]1OC(=O)[C@H](C)C(=O)[C@H](C)[C@@H](O[C@@H]2O[C@H](C)C[C@H](N(C)C)[C@H]2O)[C@@](C)(OCC#CCc2cnc3ccccc3c2)C[C@@H](C)C(=O)[C@H](C)[C@H]2NC(=O)O[C@@]21C | 2 (≈ 2.57 µM) | > 100 | 0.1 (≈ 0.129 µM) | 0.1 (≈ 0.129 µM) | 16 (≈ 20.6 µM) | < 0.004 | 0.015 (≈ 0.0193 µM) | 0.25 (≈ 0.321 µM) | 2 (≈ 2.57 µM) | 0.25 (≈ 0.321 µM) |
